# Experimental data published in ChEMBL document CHEMBL4004809, “Dibenzofurans and Pseudodepsidones from the Lichen Stereocaulon paschale Collected in Northern Quebec” (2017).
# Activity calls are given as the source filed them. The calls are words filed in the database; no cut-off is given here.
# Tests used:
# Type in all cases: functional
# Porphyromonas gingivalis [1] = experiment: Antibacterial activity against Porphyromonas gingivalis ATCC 33277 after 24 hrs; conditions: ATCC 33277, 24 h
# Outline: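 P. gingivalis grown anaerobically (N2-H2-CO2 80:10:10) at 37 °C in Todd-Hewitt broth with 0.001% hemin and 0.0001% vitamin K. Overnight culture diluted to OD660 0.2 and added 1:1 to serial dilutions of compound (80 to 5 μM). Vehicle-only and penicillin G controls. After 24 h, MIC taken as lowest concentration giving complete growth inhibition. Triplicate.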
# Streptococcus mutans [2] = experiment: Antibacterial activity against Streptococcus mutans ATCC 25175 after 24 hrs; conditions: ATCC 25175, 24 h
# Outline: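 S. mutans grown aerobically at 37 °C in Todd-Hewitt broth with 0.001% hemin and 0.0001% vitamin K. Overnight culture diluted to OD660 0.2 and mixed 1:1 with serial compound dilutions (80 to 5 μM). Vehicle-only and penicillin G controls included. MIC = lowest concentration with complete growth inhibition after 24 h. Triplicate.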
# Porphyromonas gingivalis [3] = experiment: Bactericidal activity against Porphyromonas gingivalis ATCC 33277 after 24 hrs; conditions: ATCC 33277, 24 h
# Outline: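 For MBC, P. gingivalis was run as in the anaerobic broth MIC set-up (THBHK, 37 °C, 24 h, 80 to 5 μM). 10 μL from wells without visible growth was spread on solid medium. MBC was read from these subcultures. Penicillin G served as reference. Triplicate.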
# Streptococcus mutans [4] = experiment: Bactericidal activity against Streptococcus mutans ATCC 25175 after 24 hrs; conditions: ATCC 25175, 24 h
# Outline: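 MBC for S. mutans was run after the aerobic 37 °C THBHK microdilution (80 to 5 μM, 24 h). 10 μL aliquots from wells lacking visible growth were plated on solid medium to find the minimal bactericidal concentration. Penicillin G served as reference. Triplicate.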
# Candida albicans = experiment: Antifungal activity against Candida albicans ATCC 28366 assessed as growth inhibition at 80 uM after 24 hrs
# Outline: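 C. albicans cultured aerobically at 37 °C in yeast nitrogen base with 0.5% glucose. Overnight culture diluted to OD660 0.2 and added 1:1 to compound dilutions, top level 80 μM. Vehicle-only and nystatin controls included. Growth inhibition scored after 24 h. Triplicate.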
MIC (Porphyromonas gingivalis [1]),MIC (Streptococcus mutans [2]),Compound,MBC (Porphyromonas gingivalis [3]),MBC (Streptococcus mutans [4]),growth inhibition (GI) (Candida albicans)
> 80 µM,> 80 µM,Cc1cc(O)cc2oc3cc(O)cc(CO)c3c12,> 80 µM,> 80 µM,inactive
80 µM,80 µM,CCCCCc1c(Oc2cc(OC)cc3c2C(=O)OC3(CCCC)OC)c(O)cc(O)c1C(=O)O (centres undefined),80 µM,80 µM,inactive
> 80 µM,> 80 µM,COC(=O)c1c(C)cc(O)c(C)c1O [ATRARIC ACID],> 80 µM,> 80 µM,inactive
20 µM,10 µM,CCC/C=C1\OC(=O)c2c(Oc3c(O)cc(O)cc3CCCCC)cc(OC)cc21,20 µM,20 µM,inactive
80 µM,80 µM,CCCCCc1cc(O)cc(O)c1Oc1cc(OC)cc2c1C(=O)OC2(CCCC)OC (centres undefined),80 µM,80 µM,inactive
80 µM,80 µM,CCCCCc1cc(O)cc(O)c1Oc1cc(OC)cc(C(=O)CCCC)c1C(=O)OC,80 µM,> 80 µM,inactive
> 80 µM,> 80 µM,Cc1c(C(=O)O)c(O)cc2oc3cc(O)cc(C(=O)O)c3c12,> 80 µM,> 80 µM,inactive
> 80 µM,80 µM,CCCCCc1cc(O)cc(O)c1Oc1cc(OC)cc2c1C(=O)OC2(O)CCCC (centres undefined) [SAKISACAULON A],> 80 µM,80 µM,inactive
0.29 µM,0.15 µM,CC1(C)S[C@@H]2[C@H](NC(=O)Cc3ccccc3)C(=O)N2[C@H]1C(=O)O [PENICILLIN G],2.3 µM,4.7 µM,
40 µM,80 µM,CCCCCc1c(Oc2cc(OC)cc(C(=O)CCCC)c2C(=O)OC)c(O)cc(O)c1C(=O)O,40 µM,> 80 µM,inactive
> 80 µM,> 80 µM,COC(=O)c1c(C)cc(O)c(C=O)c1O [METHYL HAEMATOMMATE],> 80 µM,> 80 µM,inactive
80 µM,20 µM,CCCCCc1c2c(cc(O)c1C(=O)O)OC(=O)c1c(cc(OC)cc1C(=O)CCCC)O2 [LOBARIC ACID],80 µM,80 µM,inactive
> 80 µM,> 80 µM,Cc1c(C(=O)O)c(O)cc2oc3cc(O)cc(CO)c3c12,> 80 µM,> 80 µM,inactive
